This is an account of results in ChEMBL document CHEMBL1138609, “Amiloride derived inhibitors of acid-sensing ion channel-3 (ASIC3)” (Bioorg Med Chem Lett, 2009).

Series [1] concerns the target T1, Acid-sensing ion channel 3 (Homo sapiens) (UniProt Q9UHC3).
T1 sequence (whole entry): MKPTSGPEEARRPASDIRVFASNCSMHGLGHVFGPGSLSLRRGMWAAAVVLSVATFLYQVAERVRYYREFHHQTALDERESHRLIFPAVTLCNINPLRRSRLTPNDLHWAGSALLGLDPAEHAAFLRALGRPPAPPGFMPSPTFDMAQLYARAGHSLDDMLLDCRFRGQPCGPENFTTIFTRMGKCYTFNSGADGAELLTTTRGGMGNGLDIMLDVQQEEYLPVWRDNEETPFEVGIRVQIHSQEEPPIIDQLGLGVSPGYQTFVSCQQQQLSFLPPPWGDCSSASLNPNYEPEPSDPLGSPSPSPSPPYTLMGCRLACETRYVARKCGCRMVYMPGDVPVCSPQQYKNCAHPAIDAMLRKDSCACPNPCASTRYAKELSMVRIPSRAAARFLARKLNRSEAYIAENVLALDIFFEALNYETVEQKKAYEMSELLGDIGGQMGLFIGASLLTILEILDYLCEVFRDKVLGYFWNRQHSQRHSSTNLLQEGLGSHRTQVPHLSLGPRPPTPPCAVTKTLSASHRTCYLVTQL
The experiment in a line: Inhibition of ASIC3 at 20 uM assessed as inhibition of peak current by patch clamp electrophysiology relative to baseline. In short, it runs like this:
(§1)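 Automated patch clamp on ASIC3 channels, used both for single-dose screening and for multi-dose follow-up. Extracellular solution: 150 NaCl, 5 KCl, 2 CaCl2, 1 MgCl2, 12 dextrose, with HEPES pH 7.4 or MES pH 5.5. Compound applied 120 s before acid. Peak current compared with vehicle or baseline peak; N = 3.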
(Patch clamp records ionic current or voltage across a cell membrane.)

Series [2] deals with T1, Acid-sensing ion channel 3 (Homo sapiens). The experiment in a line: Inhibition of ASIC3 assessed as inhibition of peak current at 1 uM by patch clamp electrophysiology relative to baseline. In outline: as §1
The target of series [3] is T2, Acid-sensing ion channel 3 (Homo sapiens, UniProt Q9UHC3).
T2 sequence (Q9UHC3 whole entry): T1 sequence (whole entry)
The series is described as follows: Inhibition of ASIC3 assessed as inhibition of peak current by patch clamp electrophysiology. In outline:
as §1

Series [4] is filed under the species Rattus norvegicus. The series is described as follows: activity against Sprague-Dawley rat complete Freund's adjuvant-induced inflammatory pain model assessed as reversal of mechanical hypersensitivity after 30 mins.
Series [5] concerns Rattus norvegicus. The experiment in a line: activity against Sprague-Dawley rat complete Freund's adjuvant-induced inflammatory pain model assessed as reversal of mechanical hypersensitivity at 30 mg/kg, ip after 30 mins.
For series [6], the target named is T3, Acid-sensing ion channel 3 (Rattus norvegicus, UniProt O35240).
T3 sequence (O35240 whole entry): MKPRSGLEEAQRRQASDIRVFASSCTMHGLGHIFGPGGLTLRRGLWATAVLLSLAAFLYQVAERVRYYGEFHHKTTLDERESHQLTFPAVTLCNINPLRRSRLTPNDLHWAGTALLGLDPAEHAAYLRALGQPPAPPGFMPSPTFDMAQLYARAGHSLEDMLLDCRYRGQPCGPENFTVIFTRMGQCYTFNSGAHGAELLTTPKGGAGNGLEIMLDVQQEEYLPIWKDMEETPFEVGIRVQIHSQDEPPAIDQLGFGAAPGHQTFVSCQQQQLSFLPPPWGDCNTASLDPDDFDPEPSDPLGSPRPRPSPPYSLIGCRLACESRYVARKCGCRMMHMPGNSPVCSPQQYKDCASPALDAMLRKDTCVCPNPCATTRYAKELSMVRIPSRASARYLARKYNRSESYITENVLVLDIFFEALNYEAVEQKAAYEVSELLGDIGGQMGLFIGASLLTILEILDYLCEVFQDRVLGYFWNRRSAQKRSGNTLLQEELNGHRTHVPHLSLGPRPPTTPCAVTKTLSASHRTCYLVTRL
The experiment in a line: Inhibition of rat ASIC3 assessed as inhibition of peak current by patch clamp electrophysiology. In short, it runs like this:
as §1

The nature of series [7]: Plasma concentration in Sprague-Dawley rat after 30 mins. Format: ADME, cell-free. In short, it runs like this: (§2)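 Rats from the CFA inflammatory pain study were sampled 30 min after dosing. Average concentrations were measured in plasma and in brain.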
Series [8] in a line: Drug level in Sprague-Dawley rat brain after 30 mins. Format: ADME, tissue-based. Particulars: read-out: Drug uptake. In outline:
as §2

Active and inactive are the calls of the source. No cut-off for these calls is given here.

What is called inhibition is the relative decrease from the control value, in per cent. Broadly, the IC50 is the concentration needed to halve the response being measured.

In the case of `Cc1cc(C)cc(-c2cnc(C(=O)N=C(N)N)c(N)n2)c1`, the inhibition in series [1] is 95%; in series [2], 39%.
Consider `NC(N)=NC(=O)c1nc(Cl)c(Nc2ccc3ccccc3c2)nc1N`, for which the results for the inhibition in series [1] and in series [2] were 98% and 62%, respectively. Also, the IC50 in series [3] turned out to be 510 nM.
In the case of `NC(N)=NC(=O)c1nc(Cl)c(Nc2ccccn2)nc1N`, the inhibition in series [1] is 25%.
With `NC(N)=NC(=O)c1nc(Cl)c(NCc2ccccc2F)nc1N`, the inhibition in series [1] worked out at 92%; in series [2], 26%.
On the same counts, the results for `NC(N)=NC(=O)c1nc(Cl)c(Nc2cccc(Cl)c2)nc1N` are 94% and 47%.
As for `N=C(N)NC(=O)c1nc(Cl)c(N)nc1N` [AMILORIDE], the inhibition in series [1] amounted to 65%; in series [2] it was 22%. The IC50 in series [3] amounted to 4400 nM.
In the case of `NC(N)=NC(=O)c1ncc(-c2ccsc2)nc1N`, the inhibition in series [2] is 23%.
Turning to `NC(N)=NC(=O)c1nc(Cl)c(NCC2CCCCC2)nc1N`, the values for the inhibition in series [1] and in series [2] were 96% and 28%, respectively.
The matching figures for `NC(N)=NC(=O)c1nc(Cl)c(N2CCc3ccccc32)nc1N`: 89% and 46%.
As to `NC(N)=NC(=O)c1nc(Cl)c(NCCc2ccccc2F)nc1N`, in series [2], the inhibition turned out to be 34%.
Still for that read-out and setting: for `CSc1nc(N)c(C(=O)N=C(N)N)nc1Cl` the value was 12%.
For `NC(N)=NC(=O)c1nc(Cl)c(Oc2ccc3ccccc3c2)nc1N`, the inhibition turned out to be 91% in series [1] and 33% in series [2].
As to `NC(N)=NC(=O)c1nc(Cl)c(OCc2ccc3ccccc3c2)nc1N`, in series [2], the inhibition is 9%.
For `NC(N)=NC(=O)c1nc(Cl)c(N2CCCCC2)nc1N`, in series [1], the inhibition came out at 85%.
Same read-out and setting: for `NC(N)=NC(=O)c1nc(Cl)c(NCC(F)(F)F)nc1N` the value was 74%.
With `NC(N)=NC(=O)c1nc(Cl)c(Nc2ccc(C(F)(F)F)cc2)nc1N`, in series [2], the inhibition amounted to 50%.
Same read-out and setting: for `NC(N)=NC(=O)c1ncc(-c2ccccc2-c2ccccc2)nc1N` the value was 8%; for `NC(N)=NC(=O)c1nc(Cl)c(Nc2ccc3ncccc3c2)nc1N`, 41%.
As to `NC(N)=NC(=O)c1nc(Cl)c(N2CCOCC2)nc1N`, the inhibition in series [1] is 60%.
With `NC(N)=NC(=O)c1nc(Cl)c(Nc2ccncc2)nc1N`, the inhibition in series [2] is 14%.
For `NC(N)=NC(=O)c1nc(Cl)c(O)nc1N`, the inhibition in series [1] was found to be 9%.
With `NC(N)=NC(=O)c1nc(Cl)c(NCc2ccccc2Cl)nc1N`, the inhibition stood at 90% in series [1] and 31% in series [2].
The matching figures for `CCCN(C)c1nc(N)c(C(=O)N=C(N)N)nc1Cl`: 91% and 32%.
On the same counts, the results for `NC(N)=NC(=O)c1nc(Cl)c(NCc2ccc(Cl)cc2)nc1N` are 97% and 46%.
As to `NC(N)=NC(=O)c1nc(Cl)c(NCC2CCc3ccccc3C2)nc1N` (stereo unspecified), in series [2], the inhibition stood at 44%.
Regarding `CC(C)(C)Nc1nc(N)c(C(=O)N=C(N)N)nc1Cl`, the inhibition in series [1] is 48%.
Consider `NC(N)=NC(=O)c1nc(Cl)c(NCCc2ccc(F)cc2)nc1N`, for which the inhibition in series [2] amounted to 32%.
Same read-out and setting: for `COc1nc(N)c(C(=O)N=C(N)N)nc1Cl` the value was 21%.
On to `NC(N)=NC(=O)c1nc(Cl)c(NCCc2cccc(F)c2)nc1N`, for which the inhibition in series [2] was 46%.
As for `N=C(N)NC(=O)c1nc(Cl)c(N2CCCCCC2)nc1N`, the inhibition in series [1] was 51%.
In the case of `NC(N)=NC(=O)c1nc(Cl)c(Sc2ccc3ccccc3c2)nc1N`, the inhibition in series [2] is 12%.
Same read-out and setting: for `NC(N)=NC(=O)c1ncc(-c2cccc3ccccc23)nc1N` the value was 21%; for `NC(N)=NC(=O)c1nc(Cl)c(Oc2cc3ccccc3cn2)nc1N`, 11%.
For the compound `NC(N)=NC(=O)c1nc(Cl)c(Oc2ccc3cccnc3c2)nc1N`, the inhibition in series [2] was 32%.
`CN1CCN(c2nc(N)c(C(=O)N=C(N)N)nc2Cl)CC1`: in series [1], the inhibition stood at 51%.
Take `NC(N)=NC(=O)c1nc(Cl)c(Oc2ccccc2)nc1N`: the inhibition worked out at 90% in series [1] and 23% in series [2].
The matching figures for `NC(N)=NC(=O)c1nc(Cl)c(N2CCCC2)nc1N`: 84% and 12%.
As for `CN(c1nc(N)c(C(=O)N=C(N)N)nc1Cl)C1CCCCC1`, the inhibition in series [1] stood at 57%.
Take `N=C(N)NC(=O)c1ncc(-c2cccc(-c3ccsc3)c2)nc1N`: in series [3], the IC50 is 640 nM.
`NC(N)=NC(=O)c1ncc(-c2cccc(-c3ccccc3)c2)nc1N`: the Activity entry in the series listed under Rattus norvegicus [4] is “Dose-dependent effect”. The outcome in the series with Rattus norvegicus [5] was Active. In addition, the values for the IC50 in series [6] and in series [3] were 950 nM and 490 nM, respectively. In series [2], the inhibition stood at 72%. For the same compound, the concentration at 0.5 h was determined as 2900 nM in series [7] and 79 nM in series [8].
As for `NC(N)=NC(=O)c1nc(Cl)c(NCc2cccc(F)c2)nc1N`, the inhibition in series [1] worked out at 90%; in series [2], 29%.
The matching figures for `NC(N)=NC(=O)c1nc(Cl)c(N2CCc3ccccc3C2)nc1N`: 96% and 52%.
Regarding `NC(N)=NC(=O)c1nc(Cl)c(Oc2ccc3ccccc3n2)nc1N`, the inhibition in series [2] came out at 34%.
Still for that read-out and setting: for `NC(N)=NC(=O)c1nc(Cl)c(Sc2ccccc2)nc1N` the value was 11%; for `NC(N)=NC(=O)c1ncc(-c2ccc(-c3ccccc3)cc2)nc1N`, 7%.
For the compound `NC(N)=NC(=O)c1nc(Cl)c(NCc2ccc3ccccc3c2)nc1N`, the inhibition in series [1] was found to be 93%; in series [2] it was 27%.
On the same counts, the results for `N=C(N)NC(=O)c1nc(Cl)c(NCCc2ccccc2)nc1N` are 94% and 46%.
`NC(N)=NC(=O)c1ncc(Cc2ccccc2)nc1N`: in series [2], the inhibition was 4%.
Consider `NC(N)=NC(=O)c1nc(Cl)c(Nc2ccccc2)nc1N`, for which the inhibition amounted to 95% in series [1] and 44% in series [2].
The matching figures for `NC(N)=NC(=O)c1nc(Cl)c(NC2CCCCC2)nc1N`: 92% and 21%.
The matching figures for `CN(C)c1nc(N)c(C(=O)NC(=N)N)nc1Cl`: 91% and 37%.
On the same counts, the results for `C=CCNc1nc(N)c(C(=O)N=C(N)N)nc1Cl` are 78% and 16%.
`NC(N)=NC(=O)c1ncc(-c2ccccc2)nc1N`: the inhibition in series [2] was found to be 35%.
On the same count and under the same terms, for `NC(N)=NC(=O)c1nc(Cl)c(Nc2cnc3ccccc3c2)nc1N` the value was 28%.
Regarding `CCCNc1nc(N)c(C(=O)N=C(N)N)nc1Cl`, the inhibition in series [1] was 91%; in series [2], 24%.
For the compound `NC(N)=NC(=O)c1nc(Cl)c(NC2CC2)nc1N`, the inhibition in series [1] was 78%.
For `NC(N)=NC(=O)c1ncc(-c2cccc(-c3ccsc3)c2)nc1N`, the figures for the inhibition in series [1] and in series [2] were 90% and 58%, respectively.
The matching figures for `NC(N)=NC(=O)c1ncc(-c2cccc(-c3ccoc3)c2)nc1N`: 82% and 30%.
Consider `NC(N)=NC(=O)c1ncc(-c2ccc3ccccc3c2)nc1N`, for which the inhibition in series [2] was 6%.
